Experimental data from ChEMBL document CHEMBL4619807, “Exploration of Alternative Scaffolds for P2Y14 Receptor Antagonists Containing a Biaryl Core” (J Med Chem, 2020).
≈ marks a conversion by molar mass, not a printed value. Calls of active or inactive are those of the source. The rule behind the calls is not given here.

Assays:
P2Y purinoceptor 14 [1] = biological target: T1, P2Y purinoceptor 14 (Homo sapiens, UniProt Q15391); experiment: Inhibition of MRS4174 binding to human P2Y14R expressed in CHO cells pre-incubated for 30 mins before MRS4174 addition and further incubated for 30 mins at pH 7.4 by flow cytomtery based competitive fluorescence assay; format: cell-based
T1 sequence (Q15391 whole entry): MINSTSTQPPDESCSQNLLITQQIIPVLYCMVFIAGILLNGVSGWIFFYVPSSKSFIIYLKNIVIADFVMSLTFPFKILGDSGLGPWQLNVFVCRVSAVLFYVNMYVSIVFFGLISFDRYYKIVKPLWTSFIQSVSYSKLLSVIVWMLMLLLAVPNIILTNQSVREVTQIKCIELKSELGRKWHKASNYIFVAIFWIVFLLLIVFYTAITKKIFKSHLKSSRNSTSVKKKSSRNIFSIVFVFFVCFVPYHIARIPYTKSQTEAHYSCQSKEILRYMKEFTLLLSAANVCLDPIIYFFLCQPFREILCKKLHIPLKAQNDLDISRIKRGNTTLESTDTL

P2Y purinoceptor 14 [2] = biological target: T2, P2Y purinoceptor 14 (Mus musculus, UniProt Q9ESG6); experiment: Inhibition of MRS4174 binding to mouse P2Y14R expressed in HEK293 cells pre-incubated for 30 mins before MRS4174 addition and further incubated for 30 mins by flow cytomtery based competitive fluorescence assay; format: cell-based
T2 sequence (Q9ESG6 whole entry): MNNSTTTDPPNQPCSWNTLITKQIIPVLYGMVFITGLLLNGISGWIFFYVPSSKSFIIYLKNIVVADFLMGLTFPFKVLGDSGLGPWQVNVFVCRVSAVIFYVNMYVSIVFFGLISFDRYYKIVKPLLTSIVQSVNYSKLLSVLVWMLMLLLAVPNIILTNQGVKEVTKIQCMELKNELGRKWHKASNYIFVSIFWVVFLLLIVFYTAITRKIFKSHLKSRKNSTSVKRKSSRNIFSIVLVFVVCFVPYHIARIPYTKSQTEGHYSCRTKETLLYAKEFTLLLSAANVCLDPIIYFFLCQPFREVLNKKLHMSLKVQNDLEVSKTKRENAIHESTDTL
How it was run: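 Competitive whole-cell binding in HEK293 cells stably expressing N-terminally HA-tagged mouse P2Y14R, grown in a 24-well plate to 80–90% confluency. Antagonist given at 1 nM–100 μM in serum-containing EMEM for 30 min at 37 °C, then tracer added at 20 nM final for 30 min.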

[3] = Aqueous solubility at pH 7.4 by pION method; format: physicochemical
How it was run: (§1)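 Equilibrium aqueous solubility measured by the pION method at pH 4.0 and at pH 7.4, in μg/mL; mean ± SD.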

[4] = Aqueous solubility at pH 4 by pION method; format: physicochemical; how it was run: as §1
[5] = Lipophilicity, change in Constant K of the compound by RP-HPLC analysis relative to PPTN; format: physicochemical
How it was run: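 Lipophilicity taken from reversed-phase HPLC retention time on a C18 column. Elution used a 20 min gradient of 10 to 100% acetonitrile in 10 mM triethylammonium acetate. Reported as Δk against the reference antagonist.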

[6] = Unbound fraction in mouse plasma; format: ADME, cell-free
How it was run: (§2)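 Plasma protein binding measured at 10 μM compound in human and mouse plasma, expressed as percent unbound (mean ± SD). Verapamil and warfarin were positive controls.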

[7] = Unbound fraction in human plasma; format: ADME, cell-free; how it was run: as §2
[8] = Binding affinity to sigma 2 receptor (unknown origin); parameters: species or system Homo sapiens
Homo sapiens = species: Homo sapiens; experiment: Selectivity index, ratio of IC50 for inhibition of MRS4174 binding to human P2Y14R expressed in CHO cells to IC50 for inhibition of MRS4174 binding to mouse P2Y14R expressed in […] cells; format: cell-based
How it was run: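 Ratio of human to mouse IC50 from fluorescent-tracer binding. Human P2Y14R was in CHO cells in a 96-well format. Mouse P2Y14R was in HEK293 cells, with 30 min antagonist pre-incubation and then 20 nM tracer for 30 min at 37 °C. Both read by flow cytometry.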

Cannabinoid receptor 2 [9] = biological target: T3, Cannabinoid receptor 2 (Homo sapiens, UniProt P34972); experiment: Antagonist activity at CB2 receptor (unknown origin)
How it was run: (§3)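 Tested through the Psychoactive Drug Screening Program as functional agonist and antagonist at CB1 and CB2 cannabinoid receptors, with an upper test concentration of 10 μM.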

Cannabinoid receptor 2 [10] = biological target: T3, Cannabinoid receptor 2; experiment: Agonist activity at CB2 receptor (unknown origin); how it was run: as §3
Cannabinoid receptor 1 [11] = biological target: T4, Cannabinoid receptor 1 (Homo sapiens, UniProt P21554); experiment: Antagonist activity at CB1 receptor (unknown origin); how it was run: as §3
Mus musculus = experiment: Antiasthmatic activity in Aspergillus oryzae protease-mediated C57BL/6J mouse model of allergic asthma assessed as reduction in eosinophil infiltration in bronchoalveolar lavage fluid at 10 mg/kg, ip dosed 30 mins before OVA aerosol challenge and measured 2 days post-challenge by cell differential count assay; format: functional, organism-based
Cannabinoid receptor 1 [12] = biological target: T4, Cannabinoid receptor 1; experiment: Agonist activity at CB1 receptor (unknown origin); how it was run: as §3
[13] = biological target: Delta-type opioid receptor (Homo sapiens, UniProt P41143); experiment: Binding affinity to DOR (unknown origin)
[14] = biological target: Voltage-gated inwardly rectifying potassium channel KCNH2 (Homo sapiens, UniProt Q12809); experiment: Inhibition of human ERG
[15] = Stability in human plasma assessed as compound remaining level at 120 mins; format: ADME, cell-free; settings: 2 h
[16] = Plasma concentration in rat at 1 mg/kg, ip after 4 hrs; format: ADME, organism-based
How it was run: (§4)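 Rats dosed intraperitoneally at 1, 3 and 10 mg/kg and intravenously at 0.5 mg/kg. Solubilizing vehicle was aqueous DMSO. Plasma concentrations followed over time up to 12 h. Bioavailability derived from ip exposure relative to the iv dose.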

[17] = Half life in rat liver microsomes; format: ADME, Microsome
[18] = Half life in human liver microsomes; format: ADME, Microsome
Cytochrome P450 2C19 = Cytochrome P450 2C19 (Homo sapiens, UniProt P33261); experiment: Inhibition of CYP2C19 (unknown origin); format: ADME
[19] = Permeability from apical to basolateral side in human Caco2 cells; format: ADME, cell-based; settings: caco-2
[20] = Stability in rat plasma assessed as compound remaining level at 120 mins; format: ADME, cell-free; settings: 2 h
[21] = Cmax in rat at 10 mg/kg, ip after 3 to 4 hrs; format: ADME, organism-based; parameters: dose 10 mg/kg, route intraperitoneal; settings: in vivo; how it was run: as §4
[22] = Stability in mouse plasma assessed as compound remaining level at 120 mins; format: ADME, cell-free; settings: 2 h
[23] = Half life in rat at 1 mg/kg, ip; format: ADME, organism-based; settings: in vivo
Cytochrome P450 2C9 = Cytochrome P450 2C9 (Homo sapiens, UniProt P11712); experiment: Inhibition of CYP2C9 (unknown origin); format: ADME
[24] = Stability in simulated gastric fluid assessed as compound remaining level at 120 mins; format: physicochemical; settings: simulated gi fluid, 2 h
[25] = Plasma concentration in rat at 1 mg/kg, ip after 2 hrs; format: ADME, organism-based; how it was run: as §4
[26] = Bioavailability in rat at 1 to 10 mg/kg, ip; format: ADME, organism-based; settings: in vivo; how it was run: as §4
[27] = Drug level in rat at 10 mg/kg, ip after 12 hrs; format: ADME, organism-based; settings: in vivo; how it was run: as §4
Cytochrome P450 2D6 = Cytochrome P450 2D6 (Homo sapiens, UniProt P10635); experiment: Inhibition of CYP2D6 (unknown origin); format: ADME
[28] = Tmax in rat at 10 mg/kg, ip; format: ADME, organism-based; settings: in vivo; how it was run: as §4
HepG2 = experiment: Toxicity in human HepG2 cells; format: cell-based
[29] = Stability in simulated intestinal fluid assessed as compound remaining level at 120 mins; format: physicochemical; settings: simulated gi fluid, 2 h
[30] = Half life in mouse liver microsomes; format: ADME, Microsome
[31] = Half life in rat at 0.5 mg/kg, iv; format: ADME, organism-based; settings: in vivo
[32] = Binding affinity to 5HT6 receptor (unknown origin); parameters: species or system Homo sapiens

T4 sequence (P21554 whole entry): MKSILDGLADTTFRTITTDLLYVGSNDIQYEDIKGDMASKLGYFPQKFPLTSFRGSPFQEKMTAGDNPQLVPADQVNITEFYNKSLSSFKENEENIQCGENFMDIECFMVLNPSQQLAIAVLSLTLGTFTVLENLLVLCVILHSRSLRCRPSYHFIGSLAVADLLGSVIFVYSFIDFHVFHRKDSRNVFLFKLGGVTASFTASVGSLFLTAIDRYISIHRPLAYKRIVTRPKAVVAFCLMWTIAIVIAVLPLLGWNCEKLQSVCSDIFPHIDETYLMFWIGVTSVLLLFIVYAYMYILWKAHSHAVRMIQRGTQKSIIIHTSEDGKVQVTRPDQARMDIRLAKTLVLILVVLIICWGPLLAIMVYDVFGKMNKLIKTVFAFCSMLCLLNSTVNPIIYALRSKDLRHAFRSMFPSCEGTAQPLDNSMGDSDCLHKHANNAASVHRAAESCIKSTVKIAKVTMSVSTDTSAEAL
T3 sequence (P34972 whole entry): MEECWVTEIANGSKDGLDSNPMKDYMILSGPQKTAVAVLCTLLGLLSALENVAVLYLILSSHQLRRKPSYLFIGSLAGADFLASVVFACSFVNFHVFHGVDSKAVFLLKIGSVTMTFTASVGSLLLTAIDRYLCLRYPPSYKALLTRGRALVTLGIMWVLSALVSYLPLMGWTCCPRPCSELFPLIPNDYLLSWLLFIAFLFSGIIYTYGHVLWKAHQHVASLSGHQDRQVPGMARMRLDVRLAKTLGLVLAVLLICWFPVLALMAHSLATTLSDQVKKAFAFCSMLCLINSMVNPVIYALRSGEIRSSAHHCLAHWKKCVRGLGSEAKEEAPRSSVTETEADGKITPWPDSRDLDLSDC
Delta-type opioid receptor, sequence (P41143 whole entry): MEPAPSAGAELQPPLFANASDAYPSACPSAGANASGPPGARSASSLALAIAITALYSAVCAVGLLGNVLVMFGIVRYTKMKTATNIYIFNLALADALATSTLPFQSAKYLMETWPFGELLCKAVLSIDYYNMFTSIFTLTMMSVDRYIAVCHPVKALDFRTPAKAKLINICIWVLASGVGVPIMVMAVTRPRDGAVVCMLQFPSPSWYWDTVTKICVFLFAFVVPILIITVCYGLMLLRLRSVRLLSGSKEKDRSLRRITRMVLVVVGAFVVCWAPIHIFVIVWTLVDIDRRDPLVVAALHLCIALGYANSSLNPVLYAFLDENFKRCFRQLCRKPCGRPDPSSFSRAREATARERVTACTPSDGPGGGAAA
Cytochrome P450 2D6, sequence (P10635 whole entry): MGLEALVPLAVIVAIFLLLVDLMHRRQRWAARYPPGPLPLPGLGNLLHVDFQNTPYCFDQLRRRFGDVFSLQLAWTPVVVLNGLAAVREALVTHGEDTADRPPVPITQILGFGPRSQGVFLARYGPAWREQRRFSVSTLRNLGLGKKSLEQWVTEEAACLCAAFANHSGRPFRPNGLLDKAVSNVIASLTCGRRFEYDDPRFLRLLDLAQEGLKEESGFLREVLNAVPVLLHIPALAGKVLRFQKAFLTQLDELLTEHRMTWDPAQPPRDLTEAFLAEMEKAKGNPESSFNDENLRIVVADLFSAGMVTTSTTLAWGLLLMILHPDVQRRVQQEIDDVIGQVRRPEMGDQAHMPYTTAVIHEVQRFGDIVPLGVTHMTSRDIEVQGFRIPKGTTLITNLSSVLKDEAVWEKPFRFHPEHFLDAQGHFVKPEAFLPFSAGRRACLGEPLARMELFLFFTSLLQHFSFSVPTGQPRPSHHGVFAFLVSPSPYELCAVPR
Cytochrome P450 2C9, sequence (P11712 whole entry): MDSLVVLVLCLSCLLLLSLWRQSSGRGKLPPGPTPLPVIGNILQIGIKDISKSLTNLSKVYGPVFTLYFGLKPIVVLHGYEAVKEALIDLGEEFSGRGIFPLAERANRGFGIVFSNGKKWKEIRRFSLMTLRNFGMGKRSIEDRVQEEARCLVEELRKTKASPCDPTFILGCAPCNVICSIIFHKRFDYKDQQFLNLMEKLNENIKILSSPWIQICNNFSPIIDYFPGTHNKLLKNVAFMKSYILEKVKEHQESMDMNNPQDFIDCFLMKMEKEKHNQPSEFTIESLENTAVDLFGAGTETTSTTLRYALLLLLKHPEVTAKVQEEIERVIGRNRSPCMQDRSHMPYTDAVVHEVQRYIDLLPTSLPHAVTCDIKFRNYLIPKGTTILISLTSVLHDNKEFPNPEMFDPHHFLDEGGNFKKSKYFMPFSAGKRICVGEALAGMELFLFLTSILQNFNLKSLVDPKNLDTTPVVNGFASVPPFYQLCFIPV
Voltage-gated inwardly rectifying potassium channel KCNH2, sequence (Q12809 whole entry): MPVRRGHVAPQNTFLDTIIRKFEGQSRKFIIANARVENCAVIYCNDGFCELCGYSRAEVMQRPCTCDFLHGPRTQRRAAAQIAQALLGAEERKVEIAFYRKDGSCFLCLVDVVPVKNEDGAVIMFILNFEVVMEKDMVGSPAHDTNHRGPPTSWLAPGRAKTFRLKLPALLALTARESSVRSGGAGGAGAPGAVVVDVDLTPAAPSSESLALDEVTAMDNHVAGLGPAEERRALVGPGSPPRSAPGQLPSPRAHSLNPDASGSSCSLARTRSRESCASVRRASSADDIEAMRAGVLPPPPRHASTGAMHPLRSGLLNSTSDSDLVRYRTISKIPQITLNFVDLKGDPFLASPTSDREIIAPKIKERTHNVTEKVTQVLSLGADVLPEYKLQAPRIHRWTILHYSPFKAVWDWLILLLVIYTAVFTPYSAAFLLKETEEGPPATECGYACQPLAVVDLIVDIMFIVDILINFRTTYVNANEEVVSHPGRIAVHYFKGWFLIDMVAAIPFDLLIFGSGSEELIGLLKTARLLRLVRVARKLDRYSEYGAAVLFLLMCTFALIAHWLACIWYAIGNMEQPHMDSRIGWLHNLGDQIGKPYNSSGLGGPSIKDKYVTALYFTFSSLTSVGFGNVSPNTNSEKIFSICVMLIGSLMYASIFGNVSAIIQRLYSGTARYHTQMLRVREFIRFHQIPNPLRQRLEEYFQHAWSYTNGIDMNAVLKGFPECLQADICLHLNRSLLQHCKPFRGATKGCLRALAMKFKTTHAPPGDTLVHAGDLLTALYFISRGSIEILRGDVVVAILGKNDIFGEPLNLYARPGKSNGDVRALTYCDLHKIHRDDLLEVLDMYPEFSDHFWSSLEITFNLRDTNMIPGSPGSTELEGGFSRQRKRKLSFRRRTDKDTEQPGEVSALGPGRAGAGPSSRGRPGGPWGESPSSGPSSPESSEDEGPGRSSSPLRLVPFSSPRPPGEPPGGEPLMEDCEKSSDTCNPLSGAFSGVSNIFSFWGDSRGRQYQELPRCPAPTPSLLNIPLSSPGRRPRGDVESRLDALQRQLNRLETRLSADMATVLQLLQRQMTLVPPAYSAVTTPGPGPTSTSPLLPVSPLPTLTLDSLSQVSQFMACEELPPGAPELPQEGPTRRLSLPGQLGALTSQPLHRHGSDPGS
Cytochrome P450 2C19, sequence (P33261 whole entry): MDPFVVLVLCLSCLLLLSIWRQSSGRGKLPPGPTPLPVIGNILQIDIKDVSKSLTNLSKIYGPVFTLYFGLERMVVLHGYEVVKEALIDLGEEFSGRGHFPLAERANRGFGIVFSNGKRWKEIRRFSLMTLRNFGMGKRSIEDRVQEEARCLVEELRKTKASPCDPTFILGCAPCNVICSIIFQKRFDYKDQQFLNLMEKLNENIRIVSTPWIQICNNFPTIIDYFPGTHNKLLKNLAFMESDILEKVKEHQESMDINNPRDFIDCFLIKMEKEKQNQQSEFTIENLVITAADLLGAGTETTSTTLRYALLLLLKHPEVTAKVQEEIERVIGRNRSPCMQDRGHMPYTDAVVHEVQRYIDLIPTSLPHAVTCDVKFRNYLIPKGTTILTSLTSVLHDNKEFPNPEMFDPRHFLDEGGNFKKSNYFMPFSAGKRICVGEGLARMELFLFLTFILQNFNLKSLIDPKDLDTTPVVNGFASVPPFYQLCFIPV

Work on C[N+]12CCC(c3ccc(-c4cc(C(=O)O)cc5cc(-c6ccc(C(F)(F)F)cc6)ccc45)cc3)(CC1)CC2 yielded an IC50 (P2Y purinoceptor 14 [1]) of 38.3 nM, an IC50 (P2Y purinoceptor 14 [2]) of 56.3 nM and a solubility ([3]; buffer) of 1.72 µg/mL. The solubility ([4]; buffer) was 2.24 µg/mL, the “fold change (FC)” value [5] was 0.24 and the Fu [6] was 0.94%. It also gave a Fu [7] of 1.13%.
For NC(=O)c1cc(-c2ccc(C3CCNCC3)cc2)cc(-n2cc(-c3ccc(C(F)(F)F)cc3)nn2)c1, the IC50 (P2Y purinoceptor 14 [1]) was greater than 100000 nM.
Work on O=C(O)c1cc(-c2ccc(N3CCNCC3)cc2)cc(-n2cc(-c3ccc(C(F)(F)F)cc3)nn2)c1 yielded a Ki [8] of 6700 nM and a Ratio IC50 (Homo sapiens) of 2.1.
In the case of O=C(O)c1cc(-c2ccc(C3CCNCC3)cc2)c2ccc(-c3ccc(C(F)(F)F)cc3)cc2c1 [PPTN], the EC50 (Cannabinoid receptor 2 [9]) is reported as greater than 10000 nM, the solubility ([3]; buffer) is reported as 0.36 µg/mL (≈ 0.757 µM) and the solubility ([4]; buffer) is reported as 1.1 µg/mL (≈ 2.31 µM). The EC50 (Cannabinoid receptor 2 [10]) was greater than 10000 nM, the EC50 (Cannabinoid receptor 1 [11]) was greater than 10000 nM and the Activity (Mus musculus) was “Active”. It also gave an EC50 (Cannabinoid receptor 1 [12]) greater than 10000 nM.
With O=C(O)c1cc(-c2ccc(C34CCNCC3C4)cc2)cc(-n2cc(-c3ccc(C(F)(F)F)cc3)nn2)c1 (stereo not drawn) the IC50 (P2Y purinoceptor 14 [1]) was 359 nM, the Ki [13] was 2630 nM and the IC50 (P2Y purinoceptor 14 [2]) was 1160 nM. The Ki [8] was 300 nM and the Ratio IC50 (Homo sapiens) was 3.3.
With O=C(O)c1[nH]c(-c2ccc(C3=CCNCC3)cc2)cc1-n1cc(-c2ccc(C(F)(F)F)cc2)nn1 the IC50 (P2Y purinoceptor 14 [1]) was greater than 100000 nM.
Compound O=C(O)c1cc(-c2ccc(C34CCN(CC3)CC4)cc2)cc(-n2cc(-c3ccc(C(F)(F)F)cc3)nn2)c1 has an IC50 (P2Y purinoceptor 14 [1]) of 105 nM, an IC50 (P2Y purinoceptor 14 [2]) of 845 nM and a solubility ([3]; aqueous, read-out: solubility) of 0.1 to 1.1 µg/mL (≈ 0.193 to 2.12 µM). The solubility ([4]; aqueous, read-out: solubility) was 2.8 to 14.5 µg/mL (≈ 5.4 to 27.9 µM), the IC50 [14] was 16800 nM and the Stability [15] was 86.8%. The concentration at 4 h [16] was 163 nM, the t1/2 [17] was 1.8 h and the t1/2 [18] was 3.2 h. For the same compound, the IC50 (Cytochrome P450 2C19) was greater than 30000 nM, the “fold change (FC)” value [5] was -0.09 and the Papp [19] was 0.09 ×10⁻⁶ cm/s. It also gave a Stability [20] of 89.4%, a Cmax [21] of 900 ng/mL and a Stability [22] of 79.5%. It also gave a half-life [23] of 4.6 h, an IC50 (Cytochrome P450 2C9) greater than 30000 nM and a Stability [24] of 106%. It also gave a concentration at 2 h [25] of 206 nM, a bioavailability [26] of 100% and a Drug uptake [27] of 200 to 400 ng/kg. For the same compound, the IC50 (Cytochrome P450 2D6) was greater than 30000 nM, the Tmax [28] was 3 to 4 h and the IC50 (HepG2) was greater than 20000 nM. For the same compound, the Stability [29] was 102%, the t1/2 [30] was 5.18 h and the half-life [31] was 0.72 h.
For NC(=O)c1ccc(-c2cc(C(=O)O)cc(-n3cc(-c4ccc(C(F)(F)F)cc4)nn3)c2)cc1, the IC50 (P2Y purinoceptor 14 [2]) was 902 nM, the Ki [32] was 6890 nM and the Ratio IC50 (Homo sapiens) was 3.4.
